T cruzi inh: blocks replication of Trypanosoma cruzi; inhibition, % (no concentration beside the values); T. cruzi beta-gal in NIH3T3, luminescence, 90 h; actives 1.4% (n = 300,000); AID 1885;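 active = mean inhibition across valid replicates above about 55%, limit read from the data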;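 note: signal also drops with host cell toxicity which is not excluded here; higher percent means less beta-gal luminescence so fewer parasites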
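Test system: β-gal T. cruzi (Tulahuen C4) inside NIH/3T3 cells / Quantity: 5,000 cells/well / Measured by: luminescence from GalScreen with 0.05% NP40, read after 60 min / Medium: DMEM plus 2% FBS / Measure: parasite load inhibition, % / Reagent: Tulahuen C4 trypomastigotes, 5000/well / Schedule: co-culture of at least 90 h after 3 h attachment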
L major viab: Leishmania major promastigote growth inhibition. Leishmania major promastigotes, resazurin fluorescence viability. inhibition, % at 10 µM. actives 9% (n = 200,000). AID 1063; in the data active = inhibition above about 50%;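 note: promastigotes grown with compound for 44 hours at 28 °C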
Hsp70 act: switches on Hsp70 transcription. actives 0.04% (n = 200,000). HeLa Hsp70 promoter luciferase reporter, luminescence; scaled: vehicle 0, proteasome-inhibitor control 100%. activation, % at 10 µM;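 active = activation above the mean across all tested compounds plus 3 SD, cutoff set per campaign, cut at about 5.5% in these data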
HSF1 inh: HSF1 inhibition. NIH3T3-HGL HSE-luciferase, MG132-induced, luminescence 8 h; active compounds read low. actives 0.77% (n = 300,000). activity change, negative = inhibition, % at 7.5 µM (by protocol);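 active = more than half of replicate wells show activity change below -50%, luminescence cut by over half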;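 note: luciferase reports HSF-1 transcriptional activity via heat shock element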
HSF1 activator: increases HSF-1 driven luciferase reporter signal | NIH3T3-HGL HSF-1 luciferase reporter, MG132, 8 h; 100% = twice DMSO control signal | activation, % at 9 µM | actives 1.7% (n = 300,000);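 active = mean replicate activation of at least 50% with a set share of replicates each reaching 50%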
Large screens that a line does not name were inactive. The full list was thinned out, with hits kept by preference.

CN1CCN(C2Cc3ccccc3Sc3cc(C(F)(F)F)ccc32)CC1 (stereo not given)	none (no result: L major viab, Hsp70 act)
COc1ccc(/C=N/Nc2cn[nH]c(=O)c2Cl)cc1	none
COc1cccc2cc(-c3cn4cccc(C)c4n3)c(=O)oc12	none
N/C(Cc1cccc2ccccc12)=N\OC(=O)c1cccs1	L major viab 58.2
Cc1cc(C)c2oc(-c3ccc(C)c(NC(=S)NC(=O)/C=C/c4ccco4)c3)nc2c1	L major viab 71, HSF1 activator inconclusive
CSc1nnc(-c2cc[n+](C)cc2)n1CCO	none
N#C/C(=C\c1c(N2CCCCC2)nc2ccccn2c1=O)C(=O)NC1CCS(=O)(=O)C1 (stereo not given)	L major viab 56
CNC(=S)N(CCc1ccc(OC)c(OC)c1)Cc1cc2c(C)cc(C)cc2[nH]c1=O	L major viab 69
O=C(c1c[nH]c(C(=O)C(Cl)(Cl)Cl)c1)c1ccc(F)cc1F	none (no result: L major viab, Hsp70 act)
CCCCc1ccc(N=N/C(C(=O)Nc2ccc(NC(C)=O)cc2OC)=C(/C)O)cc1	none (no result: L major viab, Hsp70 act)
CCCn1c(C)cc(C(=O)COc2ccc(C)nc2[N+](=O)[O-])c1C	none
COc1ccc(C2CC(=O)C=C(NNS(=O)(=O)c3ccc(C)cc3)C2)cc1 (stereo not given)	none
O=C(NCCCN1CCOCC1)C(=O)N/N=C/c1cccc2ccccc12	none (no result: L major viab, Hsp70 act)
CCOc1ccc(-c2nc(CSc3nnc(N)s3)cs2)cc1	HSF1 activator 62
CCN=c1sc2ccccc2n1CC(O)COc1ccccc1 (stereo not given)	L major viab 99.5
Cc1ccc(/C=C/c2ccc(N(C)C)cc2)[n+](C)c1	T cruzi inh 61 (no result: L major viab, Hsp70 act)
COc1ccc(C(=O)Nc2c3c(nn2-c2cccc(Cl)c2)CS(=O)C3)cc1 (stereo not given)	L major viab 98
COc1ccccc1-c1nc(-c2ccc(Br)cc2)no1	HSF1 activator 55
O=C(c1cccs1)n1nc(-c2ccco2)nc1SCc1ccccc1	HSF1 inh -53.6
CC1(C)CC(=O)C2=C(C1)OC(N)=C(C#N)C2c1cn(-c2ccccc2)nc1-c1ccc(F)cc1 (stereo not given)	L major viab 66 (no result: HSF1 inh, HSF1 activator)
NNC(=O)c1cccc(COc2ccc(Br)cc2)c1	none
Cc1ccc(Cn2nc(C)c(C(=O)NCC(c3cccs3)N3CCOCC3)c2Cl)cc1 (stereo not given)	none (no result: L major viab, Hsp70 act)
Cc1ccc(NC2=C/C(=N/S(=O)(=O)c3cccs3)c3ccccc3C2=O)cc1	L major viab 99, HSF1 inh -94
COc1ccccc1/C=C(/C(=O)OCC(=O)NCc1ccccc1)c1ccccc1	L major viab 62
O=C(c1cnn(-c2ccccc2)c1)c1ccc2ccccc2c1O	HSF1 activator 58
Cc1csc(=O)n1CCC(=O)OCC(=O)Nc1cccc(C#N)c1	none (no result: L major viab, Hsp70 act)
COC(=O)NCc1ccc(Cl)c(Cl)c1	none
O=C1c2ccccc2S(=O)(=O)N1Cc1nnc(-c2ccccc2Br)o1	none
Cc1ccc(-c2cnn(-c3cccc([N+](=O)[O-])c3)c2N)cc1	HSF1 activator 60
COc1ccc(C(c2nnnn2Cc2ccc(F)cc2)N2CCN(c3ccc(OC)cc3)CC2)cc1 (stereo not given)	L major viab 94.4
Cc1ccc(C(CC(=O)c2ccco2)SCCO)cc1 (stereo not given)	none
COc1ccccc1N(C)S(=O)(=O)c1ccc(Cl)c(C(=O)OCc2c(C)noc2C)c1	L major viab 53
CCOC(=O)C1=C(N)OC2=C(C(=O)CC(C)(C)C2)C1c1ccccc1OCC#N (stereo not given)	HSF1 inh -57
Cc1cc(C)n(CC(=O)c2cccc(N)c2)n1	none
O=C(Cn1cc2c(n1)CCCCC2)NC1CCCCCC1	none
Cc1ccc(C)c(NC2CCCCC2NS(=O)(=O)c2ccccc2)c1 (stereo not given)	HSF1 activator 83 (no result: L major viab, Hsp70 act)
CCOC(=O)Cn1c(COc2ccccc2OC)[n+](C)c2ccccc21	HSF1 inh -84 (no result: L major viab, Hsp70 act)
CCC(=O)Nc1nn(CC(C)C)c2nc3ccc(C)cc3cc12	none (no result: L major viab, Hsp70 act)
O=S(=O)(NCC(Nc1ccc(Cl)cc1)c1ccccc1)c1ccc(Cl)cc1 (stereo not given)	L major viab 58.3
Cc1csc(N(C(=O)CCNC(=O)c2ccc([N+](=O)[O-])cc2)c2ccccc2)n1	L major viab 64
CCCc1cnc(N2CCN(C(=O)c3ccc(OC)cc3)CC2)nc1	none (no result: L major viab, Hsp70 act)
CCCN1C(=O)/C(=C/c2nc3ccccc3c(=O)[nH]2)c2cc(C)ccc21	none (no result: L major viab, Hsp70 act)
Cc1ccc(NC(=O)N2CCCC2C(=O)NCC2CCCCC2)cc1 (stereo not given)	HSF1 inh -89 (no result: L major viab, Hsp70 act)
COc1cc(C(=S)N2CCCCC2)ccc1OCC(=O)Nc1ccc(F)cc1	none (no result: L major viab, Hsp70 act)
NS(=O)(=O)c1ccc(CCNC(=O)C(=O)C2C(=O)Nc3ccccc32)cc1 (stereo not given)	none (no result: L major viab, Hsp70 act)
CN(C)S(=O)(=O)c1cccc(C(=O)Nc2ccc3c(c2)CCC3)c1	none (no result: L major viab, Hsp70 act)
Cc1cc(C)n(Cc2ccccc2Cl)n1	none
OC(Cc1cccnc1)(Cc1cccnc1)c1cc2ccccc2[nH]1	L major viab 55
CC1=NN(c2ccc(F)cc2)C(=O)C1C(c1cccc(O)c1)c1c(C)[nH]n(-c2ccc(F)cc2)c1=O (stereo not given)	L major viab 72
COc1ccc(OCC(O)CN2CCOCC2)cc1 (stereo not given)	none (no result: L major viab, Hsp70 act)
CC(C)c1ccccc1NC(=S)NC1CCN(Cc2ccccc2)CC1	L major viab 74
O=C1c2cccc3c([N+](=O)[O-])ccc(c23)C(=O)N1c1ccc(Cl)cn1	L major viab 100
Nc1nc(-c2ccc(Cl)cc2)c(N=Nc2ccc(S(=O)(=O)N3CCOCC3)cc2)s1	T cruzi inh 59, L major viab 74
Cc1cc(-c2n[nH]c(=S)n2/N=C/C=C/c2ccccc2)n[nH]1	HSF1 activator 57
Cc1nc2ccccc2nc1N/N=C/c1ccc(O)cc1	none (no result: L major viab, Hsp70 act)
CC(=O)Nc1cc(C(=O)N(C)Cc2ccco2)ccc1Sc1ccc(Cl)cc1	none
COc1cc([N+](=O)[O-])ccc1NC(=O)Nn1cnnc1	none (no result: L major viab, Hsp70 act)
COC(=O)c1cc(OC)c(OC)cc1NC(=S)N1CCN(C/C=C/c2ccccc2)CC1	L major viab 99.4
COc1ccccc1NC(=S)N1CCN(C/C=C/c2ccccc2)CC1	L major viab 67.3
Cc1c(C(=O)OCC(C)C)[nH]c2c1C(=O)CC(c1cccs1)C2 (stereo not given)	T cruzi inh 54.7
Cc1cccc(NS(=O)(=O)c2ccc3c(c2)oc(=O)n3C)c1C	none (no result: L major viab, Hsp70 act)
Cc1ccc2oc(=O)n(CCCOc3ccccc3)c2c1	HSF1 activator 59
Cc1ccc(-c2nn(CCC(=O)NN3CCOCC3)c(=O)c3ccccc23)cc1	none (no result: L major viab, Hsp70 act)
COc1ccc2c(c1)-c1c(ssc1=S)C(C)(C)N2S(=O)(=O)c1ccc(C)cc1	L major viab 92
CCN=C(NS(=O)(=O)c1ccc(Br)cc1)c1ccc(Cl)cc1	none (no result: T cruzi inh, HSF1 inh, HSF1 activator)

Assay outcomes: PubChem, several laboratories
